This note sets out measurements from ChEMBL document CHEMBL1156315, “Discovery of a novel sulfonamide-pyrazolopiperidine series as potent and efficacious gamma-secretase inhibitors” (Bioorg Med Chem Lett, 2010).

The target of series [1] is Gamma-secretase (Homo sapiens) (UniProt Q96BI3+Q9NZ42+Q8WW43+P49768+Q92542+P49810). Nature of the series: Inhibition of gamma-secretase-mediated APP cleavage in human SNC cells by ELISA. The class given is cell-based. For orientation: ELISA stands for enzyme-linked immunosorbent assay.
The target of series [2] is Gamma-secretase. Briefly: Inhibition of gamma-secretase-mediated APP cleavage in human IMR-32 cells assessed as amyloid beta40 level after 2 hrs by ELISA. The class given is cell-based.
Series [3] can be described thus: (§1) Metabolic stability in human liver microsomes assessed as compound remaining after 30 mins in presence of 1 mM NADPH. The class given is ADME, Microsome. Conditions: liver microsomes, read-out: Stability. The gist of the method: (§2)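 Liver microsomes (0.5 mg protein) in phosphate buffer with 1 mM NADPH, incubated 30 min at 37 °C; read-out is the percentage of parent compound remaining.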
(Microsomes from liver hold many membrane-bound enzymes, among them those of drug oxidation.)

Series [4] has as its target Gamma-secretase. Briefly: Inhibition of gamma-secretase-mediated notch cleavage in human SNC cells by ELISA. It counts as cell-based.
Series [5] addresses Gamma-secretase. Nature of the series: Inhibition of gamma-secretase-mediated notch cleavage in human IMR-32 cells after 2 hrs by ELISA. The class given is cell-based.
Series [6] in a line: (§3) Metabolic stability in human liver microsomes assessed as compound remaining after 30 mins in presence of 1 mM UDPGA, 100 mM MgCl2 and 25 ug/ml alamethacin. The class given is ADME, Microsome. Conditions: liver microsomes, read-out: Stability. The gist of the method: (§4)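 Glucuronidation conditions: liver microsomes (0.5 mg protein) in phosphate buffer with 1 mM UDPGA, 100 mM MgCl₂ and alamethacin, 30 min at 37 °C; the percentage of compound remaining is reported.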

The subject of series [7] is Liver microsomes. The description is as §1. The settings on record: microsomes, 0.5 h. The class given is ADME, Microsome. A digest of the protocol:
as §2

Series [8] concerns Liver microsomes. The series is described as §3. The class given is ADME, Microsome. Conditions: microsomes, 0.5 h. A digest of the protocol:
as §4

Series [9] in a line: Ratio of drug level in FVB mouse brain to plasma. It counts as ADME, cell-free. The gist of the method: (§5)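 Wild-type FVB mice received a single 5 mg/kg oral dose. Brain Aβ40 reduction and the brain/plasma compound ratio were determined 3 h post-dose.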
In another series the test system is Mus musculus. Nature of the series: Neuroprotective activity in FVB mouse brain assessed as reduction in amyloid beta 40 level at 5 mg/kg, po after 3 hrs. The class given is functional. The arrangement: scale not given: the % may be the effect or the level left. A digest of the protocol: as §5

pIC50: −log10 of the molar value.

A word on the pIC50: it is the IC50 on a negative log10 scale, so that one unit is a factor of ten. In turn, `O=S(=O)(c1ccc(Cl)cc1)N1CCc2n[nH]cc2C1c1nccs1` (racemic) came in with an ED50 in series [1] of 139 nM. Besides, the pIC50 on Gamma-secretase [2] was 7.54; at Gamma-secretase [4], 5.19; at Gamma-secretase [5], 6.07. The remaining at 0.5 h in series [3] was 57%.

Consider `O=S(=O)(c1ccc(Cl)cc1)N1CCc2[nH]ncc2C1c1cncnc1` (stereo not drawn), for which the pIC50 at Gamma-secretase [2] was 7.92; on Gamma-secretase [4] it was 5.64; against Gamma-secretase [5] it was 6.92. Further, the remaining at 0.5 h was determined as 50% in series [3] and 85% in series [6].

Take `CC(C)C1Cc2n[nH]cc2CN1S(=O)(=O)c1ccc(Cl)cc1` (racemic): in [1], the ED50 was 86 nM. Also, the negative logarithm of the IC50 (pIC50) was 7.79 on Gamma-secretase [2], 5.17 against Gamma-secretase [4] and 7.06 at Gamma-secretase [5]. The remaining at 0.5 h in series [3] was 5%.

Take `CC1CCCCN1S(=O)(=O)c1ccc(Cl)cc1` (racemic): the negative logarithm of the IC50 (pIC50) on Gamma-secretase [2] is 5.08.

For `O=S(=O)(c1ccc(Cl)cc1)N1Cc2cn[nH]c2CC1c1ccc(Cl)cc1` (racemic), the figures for the pIC50 on Gamma-secretase [2], on Gamma-secretase [4] and at Gamma-secretase [5] were 8.47, 5.59 and 6.51, respectively. Besides, the remaining at 0.5 h in series [3] came out at 12%; in series [6], 33%.

As to `O=S(=O)(c1ccc(Cl)cc1)N1Cc2c[nH]nc2CC1c1cncnc1` (stereo not drawn), the ED50 in series [1] amounted to 400 nM. Besides, the pIC50 at Gamma-secretase [2] was 6.27; on Gamma-secretase [4] it was below 4.40; at Gamma-secretase [5], 4.98. Moreover, the remaining at 0.5 h in series [3] amounted to 67%; in series [6] it was 70%.

As for `CC[C@H]1Cc2n[nH]cc2CN1S(=O)(=O)c1ccc(Cl)cc1` (racemic), the ED50 in [1] worked out at 19 nM. Moreover, the pIC50 is 9.00 on Gamma-secretase [2], 6.13 against Gamma-secretase [4] and 7.82 on Gamma-secretase [5]. The remaining at 0.5 h in [3] was 18%.

As to `O=S(=O)(c1ccc(Cl)cc1)N1Cc2c[nH]nc2CC1Cc1ccccc1` (racemic), the ED50 in series [1] worked out at 340 nM. The negative logarithm of the IC50 (pIC50) at Gamma-secretase [2] was 7.09; on Gamma-secretase [4] it was 4.78; on Gamma-secretase [5], 5.81. Also, the remaining at 0.5 h in series [3] worked out at 3%.

In [1], `O=S(=O)(c1ccc(Cl)cc1)N1CCc2n[nH]cc2C1c1cncnc1` (stereo not drawn) displayed an ED50 of 47.1 nM.

In turn, `O=S(=O)(c1ccc(Cl)cc1)N1Cc2c[nH]nc2CC1c1nccs1` (racemic) came in with an ED50 in [1] of 1270 nM. In addition, the figures for the pIC50 on Gamma-secretase [2], against Gamma-secretase [4] and at Gamma-secretase [5] were 6.61, 4.47 and 5.24, respectively. For the same compound, the remaining at 0.5 h in [3] was 54%; in series [6], 8%.

On to `O=S(=O)(c1ccc(Cl)cc1)N1Cc2cn[nH]c2CC1c1cccc(F)c1` (racemic), for which the results for the negative-log IC50 (pIC50) on Gamma-secretase [2], against Gamma-secretase [4] and against Gamma-secretase [5] were 8.08, 4.94 and 6.18, respectively. Besides, the remaining at 0.5 h in series [3] turned out to be 14%; in series [6], 0%.

On to `CC[C@H]1Cc2n[nH]cc2[C@@H](CC)N1S(=O)(=O)c1ccc(Cl)cc1` (racemic), for which, in [1], the ED50 was 1.27 nM.

Take `CCCC1CCCCN1S(=O)(=O)c1ccc(Cl)cc1` (racemic): on Gamma-secretase [2], the negative-log IC50 (pIC50) was 5.77.

Compound `O=S(=O)(c1ccc(Cl)cc1)N1CCc2n[nH]cc2C1CO` (stereo not drawn) showed an ED50 in [1] of 3130 nM. Besides, the negative logarithm of the IC50 (pIC50) is 6.25 at Gamma-secretase [2], below 4.40 against Gamma-secretase [4] and 5.06 on Gamma-secretase [5]. Further, the remaining at 0.5 h in series [3] came to 84%.

For the compound `CC[C@H]1Cc2n[nH]cc2[C@@H](CC)N1S(=O)(=O)c1ccc(Cl)cc1.Cl`, the negative-log IC50 (pIC50) was 7.20 on Gamma-secretase [2] and 5.16 against Gamma-secretase [4]. The Stability in the series on Liver microsomes [7] was 0%; with Liver microsomes [8] it was 1%.

On to `CC[C@H]1Cc2n[nH]cc2[C@@H](CC)N1S(=O)(=O)c1ccc(Cl)cc1` (racemic) [ENT A], for which the negative-log IC50 (pIC50) at Gamma-secretase [2] was 9.32; against Gamma-secretase [4], 6.91; at Gamma-secretase [5], 8.30. In the series with Liver microsomes [7], the Stability turned out to be 1%. Further, the remaining at 0.5 h in series [6] is 2%.

`O=S(=O)(c1ccc(Cl)cc1)N1Cc2c[nH]nc2CC1c1ccc(F)cc1` (racemic) had an ED50 in series [1] of 28 nM.

`CCOC(=O)C1c2c[nH]nc2CCN1S(=O)(=O)c1ccc(Cl)cc1` (stereo not drawn) registered an ED50 in [1] of 137 nM. Also, the negative-log IC50 (pIC50) on Gamma-secretase [2] is 7.99; against Gamma-secretase [4], 4.99; against Gamma-secretase [5], 6.69. Also, the remaining at 0.5 h in [3] and in series [6] was 1% each time.

For the compound `CCOC(=O)C1Cc2n[nH]cc2CN1S(=O)(=O)c1ccc(Cl)cc1` (stereo not drawn), the ED50 in [1] stood at 1420 nM. The pIC50 was 6.37 at Gamma-secretase [2], below 4.40 at Gamma-secretase [4] and 5.23 against Gamma-secretase [5]. Also, the remaining at 0.5 h in series [3] amounted to 8%.

For orientation: Kp means the ratio of the level in a tissue or fluid to that in plasma or blood. Turning to `CC[C@H]1Cc2n[nH]cc2[C@@H](CC)N1S(=O)(=O)c1ccc(Cl)cc1` [ENT A], the Kp in [9] turned out to be 0.8. Besides, the Activity in the series with Mus musculus is given as 25%. Further, the values for the pIC50 at Gamma-secretase [2], against Gamma-secretase [4] and at Gamma-secretase [5] were 9.46, 7.15 and 8.24, respectively. In the series with Liver microsomes [8], the Stability is 1%.

`O=S(=O)(c1ccc(Cl)cc1)N1Cc2c[nH]nc2CC1c1ccc(Cl)cc1` (racemic) displayed an ED50 in [1] of 17.5 nM.

As to `O=S(=O)(c1ccc(Cl)cc1)N1CCCCC1c1ccccc1` (racemic), the negative logarithm of the IC50 (pIC50) at Gamma-secretase [2] is 6.12.

Turning to `CCC1CCCCN1S(=O)(=O)c1ccc(Cl)cc1` (racemic), the pIC50 on Gamma-secretase [2] is 5.70.

On to `O=S(=O)(c1ccc(Cl)cc1)N1Cc2c[nH]nc2CC1c1cccc(F)c1` (racemic), for which the ED50 in series [1] is 47.1 nM.

On to `CC[C@H]1Cc2n[nH]cc2[C@@H](c2ccc(Cl)cc2)N1S(=O)(=O)c1ccc(Cl)cc1` (racemic), for which the ED50 in series [1] is 16.7 nM. Further, the negative-log IC50 (pIC50) at Gamma-secretase [2] was 8.43; against Gamma-secretase [4] it was 5.80; against Gamma-secretase [5] it was 7.12. Besides, the values for the remaining at 0.5 h in series [3] and in series [6] were 10% and 31%, respectively.

In the case of `O=S(=O)(c1ccc(Cl)cc1)N1CCCCC1`, at Gamma-secretase [2], the negative logarithm of the IC50 (pIC50) is below 4.52.

As for `O=S(=O)(c1ccc(Cl)cc1)N1Cc2c[nH]nc2CC1c1cc(F)cc(F)c1` (racemic), the ED50 in series [1] was found to be 60.1 nM. In addition, the negative logarithm of the IC50 (pIC50) is 8.01 at Gamma-secretase [2], 4.85 on Gamma-secretase [4] and 6.11 against Gamma-secretase [5]. The remaining at 0.5 h in series [3] turned out to be 3%; in [6], 0%.

For `CC[C@@H]1c2c[nH]nc2C[C@H](c2ccc(Cl)cc2)N1S(=O)(=O)c1ccc(Cl)cc1` (racemic), the ED50 in series [1] worked out at 182 nM. The negative logarithm of the IC50 (pIC50) on Gamma-secretase [2] was 7.65; against Gamma-secretase [4], 4.81; on Gamma-secretase [5], 6.90. The remaining at 0.5 h in [3] is 4%; in [6], 25%.

In turn, `CN(C)C(=O)OCC1c2c[nH]nc2CCN1S(=O)(=O)c1ccc(Cl)cc1` (racemic) registered an ED50 in series [1] of 5320 nM. Also, the pIC50 is 6.46 on Gamma-secretase [2], below 4.40 on Gamma-secretase [4] and 5.08 against Gamma-secretase [5]. Moreover, the remaining at 0.5 h in series [3] was 15%; in series [6], 59%.

Compound `O=S(=O)(c1ccc(Cl)cc1)N1Cc2c[nH]nc2CC1c1ccccc1` (stereo not drawn) displayed an ED50 in series [1] of 55.3 nM. For the same compound, the results for the pIC50 at Gamma-secretase [2], against Gamma-secretase [4] and on Gamma-secretase [5] were 8.11, 5.19 and 6.22, respectively. For the same compound, the remaining at 0.5 h in series [3] was found to be 5%; in series [6] it was 8%.

`O=S(=O)(c1ccc(Cl)cc1)N1Cc2cn[nH]c2CC1c1ccc(F)cc1` (racemic): the negative-log IC50 (pIC50) on Gamma-secretase [2] was 8.27; on Gamma-secretase [4], 5.27; against Gamma-secretase [5], 6.32. The remaining at 0.5 h in series [3] is 6%.

For the compound `C[C@@H]1CCC[C@H](C)N1S(=O)(=O)c1ccc(Cl)cc1`, at Gamma-secretase [2], the pIC50 was 6.00.
